# Data published in ChEMBL document CHEMBL1152395, “Scuteflorins A and B, dihydropyranocoumarins from Scutellaria lateriflora” (J Nat Prod, 2009).
# Activity calls are given as the source filed them. No cut-off for these calls is given here.
# What was measured:
# [1] = system: SW1353; assay: Antiinflammatory activity in PMA-stimulated human SW1353 cells assessed as inhibition of NF-kappaB activation; type: functional, cell-based
# Procedure, shortened: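 SW1353 cells were stimulated with PMA, and inhibition of NF-κB-mediated transcription was scored as IC50. Parthenolide was the positive control. Specificity was checked against a Sp-1-dependent luciferase control plasmid.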
# [2] = system: KB; assay: Cytotoxicity against human KB cells upto 50 uM by neutral red assay; type: functional, cell-based
# Procedure, shortened: (§1)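 Neutral red uptake assay. Purified compounds were tested up to 50 μM and the methanol extract up to 50 μg/mL. The panel was normal Vero monkey kidney fibroblasts and LLC-PK11 pig kidney epithelial cells, plus solid tumour lines HepG2, SK-MEL, KB, BT-549 and SK-OV-3.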
# [3] = system: BT-549; assay: Cytotoxicity against human BT549 cells upto 50 uM by neutral red assay; type: functional, cell-based; procedure, shortened: as §1
# [4] = system: SK-MEL; assay: Cytotoxicity against human SK-MEL cells upto 50 uM by neutral red assay; type: functional, cell-based; procedure, shortened: as §1
# [5] = system: SK-OV-3; assay: Cytotoxicity against human SKOV3 cells upto 50 uM by neutral red assay; type: functional, cell-based; procedure, shortened: as §1
# [6] = system: HepG2; assay: Cytotoxicity against human HepG2 cells upto 50 uM by neutral red assay; type: functional, cell-based; procedure, shortened: as §1
# [7] = system: SW1353; assay: Cytotoxicity against human SW1353 cells by neutral red assay; type: cell-based
# [8] = molecular target: Transcription factor Sp1 (Homo sapiens) (UniProt P08047); assay: Inhibition of SP1-dependent luciferase expression
# Transcription factor Sp1 (Homo sapiens), sequence (P08047 whole entry): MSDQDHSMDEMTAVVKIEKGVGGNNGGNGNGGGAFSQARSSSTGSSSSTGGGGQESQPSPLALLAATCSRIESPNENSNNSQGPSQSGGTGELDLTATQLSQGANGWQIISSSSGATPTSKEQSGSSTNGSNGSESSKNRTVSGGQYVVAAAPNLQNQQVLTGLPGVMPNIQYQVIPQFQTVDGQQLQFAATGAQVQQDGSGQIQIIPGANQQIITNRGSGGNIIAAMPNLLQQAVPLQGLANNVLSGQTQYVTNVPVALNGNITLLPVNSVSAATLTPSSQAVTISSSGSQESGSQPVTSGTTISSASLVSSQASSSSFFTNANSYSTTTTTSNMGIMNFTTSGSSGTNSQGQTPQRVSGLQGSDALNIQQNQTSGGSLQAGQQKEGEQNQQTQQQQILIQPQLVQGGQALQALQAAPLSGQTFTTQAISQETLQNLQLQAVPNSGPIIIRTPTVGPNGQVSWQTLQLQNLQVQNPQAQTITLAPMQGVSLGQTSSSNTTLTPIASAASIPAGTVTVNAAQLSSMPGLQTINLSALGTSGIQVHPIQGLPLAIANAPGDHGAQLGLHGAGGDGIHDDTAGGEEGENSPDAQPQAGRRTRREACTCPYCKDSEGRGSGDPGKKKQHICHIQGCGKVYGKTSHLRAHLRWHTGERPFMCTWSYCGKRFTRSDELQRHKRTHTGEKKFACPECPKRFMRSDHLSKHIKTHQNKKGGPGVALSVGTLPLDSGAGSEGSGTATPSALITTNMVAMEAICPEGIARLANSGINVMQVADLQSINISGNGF
# Procedure, shortened: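 Counter-screen in SW1353 cells for inhibition of luciferase expression from a control plasmid driven by Sp-1. It runs alongside the PMA-induced NF-κB transcription assay to exclude nonspecific or cytotoxic effects.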
# [9] = Cytotoxicity against pig LLC-PK11 cells upto 50 uM by neutral red assay; type: cell-based, Sus scrofa; procedure, shortened: as §1
# [10] = system: Vero; assay: Cytotoxicity against african green monkey Vero cells upto 50 uM by neutral red assay; type: cell-based; conditions: chlorocebus sabaeus; procedure, shortened: as §1
# [11] = system: HL-60; assay: Antioxidant activity in human HL60 cells assessed as inhibition of relative oxygen species generation by DCFH-DA method; type: functional, cell-based
# Procedure, shortened: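 Intracellular reactive oxygen species generation was measured in myelomonocytic HL-60 cells by the DCFH-DA method. IC50 values were derived, and vitamin C served as positive control. Cytotoxicity in HL-60 cells was checked up to 62.5 μM within this assay.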
# [12] = system: HL-60; assay: Cytotoxicity against human HL60 cells by neutral red assay; type: cell-based
SMILES,IC50 [1] [µM],Activity [2],Activity [3],Activity [4],Activity [5],Activity [6],Activity [7],Activity [8],Activity [9],Activity [10],"IC50 ([11]; Homo sapiens, HL-60, read-out: IC50) [µM]",IC50 ([11]; hl-60),Activity [12]
C=C1C(=O)O[C@@H]2C3O[C@]3(C)CC/C=C(\C)CC[C@@H]12 (some centres not stated),4.1,–,–,–,–,–,–,–,–,–,–,–,–
COc1ccccc1-c1cc(=O)c2c(O)cc(O)c(OC)c2o1,–,inactive,inactive,inactive,inactive,inactive,Non-toxic,inactive,Non-toxic,Non-toxic,–,–,–
O=C1O[C@H]([C@@H](O)CO)C(O)=C1O [ASCORBIC ACID],–,–,–,–,–,–,–,–,–,–,0.01,–,–
CC[C@H](CC[C@@H](C)[C@H]1CC[C@H]2[C@@H]3CC=C4C[C@@H](O)CC[C@]4(C)[C@H]3CC[C@]12C)C(C)C [BETA-SITOSTEROL],–,inactive,inactive,inactive,inactive,inactive,Non-toxic,inactive,Non-toxic,Non-toxic,–,–,–
O=c1cc(-c2ccccc2)oc2cc(O)cc(O)c12 [CHRYSIN],33,inactive,inactive,inactive,inactive,inactive,Non-toxic,inactive,Non-toxic,Non-toxic,–,Not Active,–
CC(C)=CC(=O)O[C@H]1Cc2cc3ccc(=O)oc3cc2OC1(C)C [DECURSIN],–,inactive,inactive,inactive,inactive,inactive,Non-toxic,inactive,Non-toxic,Non-toxic,–,–,–
COc1c(O)cc2c(c1O)C(=O)C[C@@H](c1ccccc1)O2 [DIHYDROOROXYLIN A],–,inactive,inactive,inactive,inactive,inactive,Non-toxic,inactive,Non-toxic,Non-toxic,–,–,–
C=C(C)[C@@H]1CC[C@]2(C)CC[C@]3(C)[C@H](CC[C@@H]4[C@@]5(C)CC[C@H](O)C(C)(C)[C@@H]5CC[C@]43C)[C@@H]12 [LUPEOL],–,inactive,inactive,inactive,inactive,inactive,Non-toxic,inactive,Non-toxic,Non-toxic,–,–,–
COc1c(O)cc2oc(-c3ccccc3)cc(=O)c2c1O [OROXYLIN A],> 50,inactive,inactive,inactive,inactive,inactive,Non-toxic,inactive,Non-toxic,Non-toxic,–,Not Active,–
CCCCCCCCCCCCCCCC(=O)O [PALMITIC ACID],–,inactive,inactive,inactive,inactive,inactive,Non-toxic,inactive,Non-toxic,Non-toxic,–,–,–
O=C1C[C@@H](c2ccccc2)Oc2cc(O)cc(O)c21 [PINOCEMBRIN],–,inactive,inactive,inactive,inactive,inactive,Non-toxic,inactive,Non-toxic,Non-toxic,–,–,–
C[C@@H]1CC[C@]2(C(=O)O)CC[C@]3(C)C(=CC[C@@H]4[C@@]5(C)CC[C@H](O)C(C)(C)[C@@H]5CC[C@]43C)[C@@H]2[C@]1(C)O [POMOLIC ACID],–,inactive,inactive,inactive,inactive,inactive,Non-toxic,inactive,Non-toxic,Non-toxic,–,–,–
CC(C)=CC(=O)O[C@H]1C(=O)c2cc3ccc(=O)oc3cc2OC1(C)C [SCUTEFLORIN A],–,inactive,inactive,inactive,inactive,inactive,Non-toxic,inactive,Non-toxic,Non-toxic,–,–,–
C/C=C(/C)C(=O)O[C@H]1C(=O)c2cc3ccc(=O)oc3cc2OC1(C)C [SCUTEFLORIN B],–,inactive,inactive,inactive,inactive,inactive,Non-toxic,inactive,Non-toxic,Non-toxic,–,–,–
CC1(C)CC[C@]2(C(=O)O)CC[C@]3(C)C(=CC[C@@H]4[C@@]5(C)CC[C@@H](O)[C@](C)(CO)[C@@H]5CC[C@]43C)[C@@H]2C1 [SCUTELLARIC ACID],–,inactive,inactive,inactive,inactive,inactive,Non-toxic,inactive,Non-toxic,Non-toxic,–,–,–
CC[C@H](CC[C@@H](C)[C@H]1CC[C@H]2[C@@H]3CC=C4C[C@@H](O[C@@H]5O[C@H](CO)[C@@H](O)[C@H](O)[C@H]5O)CC[C@]4(C)[C@H]3CC[C@]12C)C(C)C [SITOGLUSIDE],–,inactive,inactive,inactive,inactive,inactive,Non-toxic,inactive,Non-toxic,Non-toxic,–,–,–
C[C@H]1[C@H](C)CC[C@]2(C(=O)O)CC[C@]3(C)C(=CC[C@@H]4[C@@]5(C)CC[C@H](O)C(C)(C)[C@@H]5CC[C@]43C)[C@H]12 [URSOLIC ACID],–,inactive,inactive,inactive,inactive,inactive,Non-toxic,inactive,Non-toxic,Non-toxic,–,–,–
COc1c(O)cc(O)c2c(=O)cc(-c3ccccc3)oc12 [WOGONIN],39,inactive,inactive,inactive,inactive,inactive,Non-toxic,inactive,Non-toxic,Non-toxic,–,–,Not Active
